The source made the active and inactive calls. No cut-off for these calls is given here.
Experiments:
Trypanosoma cruzi [1] = test: Antitrypanosomal activity against Trypanosoma cruzi SN3 epimastigote forms incubated for 72 hrs by hemocytometry; format: functional, organism-based; details: SN3, 72 h
Method in brief: (§1)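 Epimastigotes grown in MTL medium with 10% inactivated FBS at 28 °C. Compounds were dissolved in DMSO (0.01% v/v) and added at 0.1–100 µM for 72 h. Parasites were counted in a Neubauer chamber. IC50 (50% growth inhibition) was derived by linear regression of Kc values. Values are averages of four determinations.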

Trypanosoma cruzi [2] = test: Antitrypanosomal activity against Trypanosoma cruzi SN3 trypomastigote froms infected in mouse blood incubated for 24 hrs by Neubauer chamber based assay; format: functional, organism-based
Method in brief: (§2)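 Mouse blood taken at peak parasitemia (day 7) was diluted with uninfected blood to 4×10^6 trypomastigotes/mL, then 1:2 in RPMI 1640. Drugs from DMSO stocks were added at 1, 10, 25, 50 and 100 µM and incubated 24 h at 4–8 °C. Parasites were counted in a Neubauer chamber in triplicate. IC50 was calculated versus control.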

Trypanosoma cruzi [3] = test: Antitrypanosomal activity against Trypanosoma cruzi Arequipa epimastigote forms incubated for 72 hrs by hemocytometry; format: functional, organism-based; method in brief: as §1
Trypanosoma cruzi [4] = test: Antitrypanosomal activity against Trypanosoma cruzi Arequipa trypomastigote froms infected in mouse blood incubated for 24 hrs by Neubauer chamber based assay; format: functional, organism-based; method in brief: as §2
Trypanosoma cruzi [5] = test: Antitrypanosomal activity against Trypanosoma cruzi Arequipa amastigote forms infected in African green monkey Vero cells incubated for 72 hrs by Giemsa staining based micrscopy; format: functional, organism-based
Method in brief: (§3)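 Vero cells (RPMI, 10% inactivated FBS, 37 °C, 5% CO2) were seeded at 1×10^4/well on coverslips and cultured 2 days. They were infected 24 h with metacyclic forms at 10:1. After washing off free parasites, drugs were added at 0.1–100 µM for 72 h. Slides were methanol-fixed and Giemsa-stained; amastigotes were counted in 200 host cells versus untreated. IC50 was calculated.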

Trypanosoma cruzi [6] = test: Antitrypanosomal activity against Trypanosoma cruzi Tulahuen epimastigote forms incubated for 72 hrs by hemocytometry; format: functional, organism-based; method in brief: as §1
[7] = Selectivity index, ratio of IC50 for cytotoxicity in African green monkey Vero cells to IC50 for antitrypanosomal activity against Trypanosoma cruzi […] amastigote forms; format: toxicity, cell-based; details: read-out: Ratio IC50
Trypanosoma cruzi [8] = test: Antitrypanosomal activity against Trypanosoma cruzi Tulahuen amastigote forms infected in African green monkey Vero cells incubated for 72 hrs by Giemsa staining based micrscopy; format: functional, organism-based; method in brief: as §3
Trypanosoma cruzi [9] = test: Antitrypanosomal activity against Trypanosoma cruzi SN3 amastigote forms infected in African green monkey Vero cells incubated for 72 hrs by Giemsa staining based micrscopy; format: functional, organism-based; method in brief: as §3
Trypanosoma cruzi [10] = test: Antitrypanosomal activity against Trypanosoma cruzi Tulahuen trypomastigote froms infected in mouse blood incubated for 24 hrs by Neubauer chamber based assay; format: functional, organism-based; method in brief: as §2
Vero = test: Cytotoxicity in African green monkey Vero cells incubated for 72 hrs; format: cell-based; details: Chlorocebus sabaeus
[11] = Selectivity index, ratio of IC50 for cytotoxicity in African green monkey Vero cells to IC50 for antitrypanosomal activity against Trypanosoma cruzi […] epimastigote forms
Trypanosoma cruzi [12] = test: Antitrypanosomal activity against Trypanosoma cruzi Arequipa trypomastigotes infected in BALB/c mouse assessed as reduction in parasitemia level in heart measured during acute phase (days 0 to 40 post infection) at 50 to 100 mg/kg, po dosed on alternating days (7 to 15 days post infection) by PCR analysis; format: functional, organism-based; details: dose 50-100 mg/kg
Trypanosoma cruzi [13] = test: Antitrypanosomal activity against Trypanosoma cruzi Arequipa trypomastigotes infected in BALB/c mouse assessed as reduction in parasitemia measured during acute phase (days 0 to 40 post infection) at 50 to 100 mg/kg, po dosed on alternating days (7 to 15 days post infection); format: functional, organism-based; details: dose 50-100 mg/kg
Method in brief: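 Female BALB/c mice (8–10 weeks, 25–30 g; groups of six) were infected i.p. with 5×10^5 Arequipa blood trypomastigotes. Dosing was oral, 50 or 100 mg/kg/day, on 5 alternating days (days 7–15 pi), alongside untreated and reference-drug groups. Parasitemia was counted in 5 µL mandibular-vein blood by Neubauer chamber through day 40 pi. Data are means ± SD of six mice.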

Trypanosoma cruzi [14] = test: (§4) Antitrypanosomal activity against Trypanosoma cruzi Arequipa trypomastigotes infected in BALB/c mouse assessed as reduction in parasitemia level in brain measured during acute phase (days 0 to 40 post infection) at 100 mg/kg, po dosed on alternating days (7 to 15 days post infection) by PCR analysis; format: functional, organism-based
Trypanosoma cruzi [15] = test: Antitrypanosomal activity against Trypanosoma cruzi infected in African green monkey Vero cells assessed as reduction in number of amastigotes per infected cell measured up to 10 days by Giemsa staining based hemocytometry; format: functional; details: time day <=10
Method in brief: (§5)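 Vero cells infected with metacyclic forms (10:1) were exposed to one concentration per compound immediately after infection for 12 h at 37 °C, 5% CO2. After washing, cultures were kept 10 days with fresh medium every 48 h. Every 48 h, % infected cells and amastigotes per infected cell (200 Giemsa-stained cells) and medium trypomastigotes (Neubauer) were scored. Means of three experiments.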

Trypanosoma cruzi [16] = test: Antitrypanosomal activity against Trypanosoma cruzi Arequipa trypomastigotes infected in BALB/c mouse assessed as reduction in mouse mortality measured during acute phase (days 0 to 40 post infection) at 50 to 100 mg/kg, po dosed on alternating days (7 to 15 days post infection); format: functional, organism-based; details: dose 50-100 mg/kg
Trypanosoma cruzi [17] = test: as §4, with “stomach” for “brain”; format: functional, organism-based
Trypanosoma cruzi [18] = test: Antitrypanosomal activity against Trypanosoma cruzi infected in African green monkey Vero cells assessed as reduction in number of trypomastigotes measured up to 10 days by Giemsa staining based hemocytometry; format: functional; details: time day <=10; method in brief: as §5
[19] = molecular target: T1, Superoxide dismutase [Cu-Zn] (Homo sapiens, UniProt P00441); test: Inhibition of human erythrocyte CuZn-SOD by NBT dye based spectrophotometry
T1 sequence (P00441 whole entry): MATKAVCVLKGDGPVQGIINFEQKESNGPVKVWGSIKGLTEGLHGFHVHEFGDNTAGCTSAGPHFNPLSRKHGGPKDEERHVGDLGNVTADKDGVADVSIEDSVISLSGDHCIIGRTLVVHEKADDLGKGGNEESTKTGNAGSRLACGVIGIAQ
Method in brief: (§6)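 Fe-SOD source: Arequipa epimastigote homogenate (STE buffer pH 7.8, sonication, centrifugation, supernatant; protein by Bradford); CuZn-SOD was commercial human erythrocyte enzyme. Activity was measured as NBT reduction by superoxide in 50 mM potassium phosphate pH 7.8, with compounds at 5 concentrations (1–100 µM). A560 was read before and after 10 min under lamp light with stirring. Three rate determinations; Newman–Keuls test.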

Trypanosoma cruzi [20] = test: Antitrypanosomal activity against Trypanosoma cruzi Arequipa trypomastigotes infected in BALB/c mouse assessed as reduction in splenomegaly by measuring weight percent of spleens […] at 100 mg/kg, po dosed on alternating days (7 to 15 days post infection) by PCR analysis (reference value: 1.603%); format: functional
Trypanosoma cruzi [21] = test: Antitrypanosomal activity against Trypanosoma cruzi Arequipa trypomastigotes infected in BALB/c mouse assessed as parasitemia re-activation level measured during chronic phase ( day 90 post infection) at 100 mg/kg, po dosed on alternating days (7 to 15 days post infection) relative to acute phase infection (reference value: […]%); format: functional
Trypanosoma cruzi [22] = test: as §4, with “adipose tissue” for “brain”; format: functional, organism-based
Trypanosoma cruzi [23] = test: Inhibition of Trypanosoma cruzi Arequipa Fe-SOD at 50 uM by NBT dye based spectrophotometry; method in brief: as §6
Trypanosoma cruzi [24] = test: as §4, with “esophagus” for “brain”; format: functional, organism-based
[25] = molecular target: T1, Superoxide dismutase [Cu-Zn]; test: Inhibition of human erythrocyte CuZn-SOD at 50 uM by NBT dye based spectrophotometry; method in brief: as §6
Trypanosoma cruzi [26] = test: as §4, with “bone marrow” for “brain”; format: functional, organism-based
Trypanosoma cruzi [27] = test: Antitrypanosomal activity against Trypanosoma cruzi Arequipa trypomastigotes infected in BALB/c mouse assessed as reduction in splenomegaly by measuring weight percent of spleens […] at 50 mg/kg, po dosed on alternating days (7 to 15 days post infection) by PCR analysis (reference value: 1.603%); format: functional; design: scale not given: the % may be the effect or the level left
Trypanosoma cruzi [28] = test: Antitrypanosomal activity against Trypanosoma cruzi infected in African green monkey Vero cells assessed as reduction in infection rate measured up to 10 days by Giemsa staining based hemocytometry; format: functional; details: time day <=10; method in brief: as §5
Trypanosoma cruzi [29] = test: as §4, with “muscle” for “brain”; format: functional, organism-based
[30] = Inhibition of Trypanosoma cruzi Arequipa Fe-SOD by NBT dye based spectrophotometry; method in brief: as §6
Trypanosoma cruzi [31] = test: Antitrypanosomal activity against Trypanosoma cruzi Arequipa trypomastigotes infected in BALB/c mouse assessed as reduction in parasitemia level in lung measured during acute phase (days 0 to 40 post infection) at 100 mg/kg, po dosed on alternating days (7 to 15 days post infection) by PCR analysis; format: functional, organism-based
Trypanosoma cruzi [32] = test: Antitrypanosomal activity against Trypanosoma cruzi Arequipa trypomastigotes infected in BALB/c mouse assessed as reduction in parasitemia level in heart measured during acute phase (days 0 to 40 post infection) at 100 mg/kg, po dosed on alternating days (7 to 15 days post infection) by PCR analysis; format: functional, organism-based
[33] = molecular target: T1, Superoxide dismutase [Cu-Zn]; test: Inhibition of human erythrocyte CuZn-SOD at 100 uM by NBT dye based spectrophotometry; method in brief: as §6
Trypanosoma cruzi [34] = test: Inhibition of Trypanosoma cruzi Arequipa Fe-SOD at <50 uM by NBT dye based spectrophotometry; details: dose microM <50; method in brief: as §6

Structure (SMILES)	IC50 (Trypanosoma cruzi [1])	IC50 (Trypanosoma cruzi [2])	IC50 (Trypanosoma cruzi [3])	IC50 (Trypanosoma cruzi [4])	IC50 (Trypanosoma cruzi [5])	IC50 (Trypanosoma cruzi [6])	IC50 (Trypanosoma cruzi [8])	IC50 (Trypanosoma cruzi [9])	IC50 (Trypanosoma cruzi [10])	IC50 (Vero)	Activity (Trypanosoma cruzi [12])	Activity (Trypanosoma cruzi [13])	Activity (Trypanosoma cruzi [14])	inhibition (INH) (Trypanosoma cruzi [15])	Activity (Trypanosoma cruzi [16])	Activity (Trypanosoma cruzi [17])	inhibition (INH) (Trypanosoma cruzi [18])	Spleen weight percent (Trypanosoma cruzi [20])	Activity (Trypanosoma cruzi [21])	inhibition (INH) (Trypanosoma cruzi [28])	other results
O=C(CCN1CCN(c2cccc(C(F)(F)F)c2)CC1)c1ccsc1	12.8 µM	4.6 µM	28 µM	26.8 µM	18.6 µM	28 µM	20.2 µM	5.7 µM	22.3 µM	4.8 µM	–	–	–	–	–	–	–	–	–	–	selectivity ratio [7]: 1; selectivity ratio [11]: 1
O=C(CCN1CCN(c2ccc([N+](=O)[O-])cc2)CC1)c1csc2ccccc12	41.4 µM	18.6 µM	77.7 µM	35.9 µM	11.7 µM	35.5 µM	19.8 µM	20.7 µM	0.5 µM	1710 µM	Active	Active	Active	45%	Active	Active	59%	0.729%	0%	59%	IC50 [19]: 46.6 µM; Activity (Trypanosoma cruzi [22]): Active; inhibition (Trypanosoma cruzi [23]): 100%; Activity (Trypanosoma cruzi [24]): Active; inhibition [25]: 100%; Activity (Trypanosoma cruzi [26]): Active; Activity (Trypanosoma cruzi [27]): 1.174%; Activity (Trypanosoma cruzi [29]): Active; IC50 [30]: 7.8 µM; Activity (Trypanosoma cruzi [31]): Active; Activity (Trypanosoma cruzi [32]): Active
O=C(Cn1ccnc1[N+](=O)[O-])NCc1ccccc1 [BENZNIDAZOLE]	–	6.2 µM	–	12.6 µM	23.7 µM	–	21.7 µM	–	12.8 µM	–	–	Active	–	30%	Active	–	20%	0.837%	–	22%	–
O=C(CCN1CCN(c2ccc([N+](=O)[O-])cc2C(F)(F)F)CC1)c1csc2ccccc12	179 µM	33 µM	26 µM	20.3 µM	10.8 µM	50.3 µM	22.8 µM	72.9 µM	2.5 µM	2850 µM	Active	Active	Active	74%	Active	Active	64%	0.892%	0%	76%	inhibition [33]: inactive; Activity (Trypanosoma cruzi [22]): Active; Activity (Trypanosoma cruzi [24]): Active; Activity (Trypanosoma cruzi [26]): Active; Activity (Trypanosoma cruzi [27]): 1.171%; Activity (Trypanosoma cruzi [29]): Active; IC50 [30]: 71.1 µM; Activity (Trypanosoma cruzi [31]): Active; inhibition (Trypanosoma cruzi [34]): 100%; Activity (Trypanosoma cruzi [32]): Active
O=C(CCN1CCN(c2ccc(F)cc2)CC1)c1ccc2c(c1)OCO2	17.6 µM	63.4 µM	97 µM	34.6 µM	22.4 µM	200 µM	22.3 µM	14.8 µM	56.3 µM	323 µM	–	–	–	–	–	–	–	–	–	–	–
O=C(CCN1CCN(c2ccc([N+](=O)[O-])cc2)CC1)c1ccc2c(c1)OCO2	18.8 µM	50.9 µM	1.4 µM	0.58 µM	1.2 µM	15.6 µM	11.6 µM	11.4 µM	0.08 µM	276 µM	–	–	–	–	–	–	–	–	–	–	–

From ChEMBL document CHEMBL4680103, “In Vitro and in Vivo Anti-Trypanosoma cruzi Activity of New Arylamine Mannich Base-Type Derivatives” (J Med Chem, 2016)
